Test results: ChEMBL document CHEMBL2440006, “Mastering tricyclic ring systems for desirable functional cannabinoid activity” (Eur J Med Chem, 2013)
The source made the active and inactive calls.

Experiments:
Rattus norvegicus = assay: Antiallodynic activity in ip dosed Sprague-Dawley rat spinal nerve ligation model of neuropathic pain assessed as reduction of tactile allodynia; type: functional, organism-based
In short: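 Male Sprague Dawley rats, 120–150 g. Left L5/L6 spinal nerves ligated under isoflurane; tested three weeks later. Single i.p. bolus, 5–20 mg/kg, in 30% hydroxypropyl-β-cyclodextrin in PBS, prepared within 1 h before injection. Paw withdrawal threshold by von Frey filaments, 50% threshold by up-down method. Seven rats per group. Repeated-measures ANOVA with Dunnett's test vs time 0.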

Cannabinoid receptor 1 = Cannabinoid receptor 1 (Rattus norvegicus, UniProt P20272); assay: Displacement of [3H]-CP55940 from CB1 receptor in rat brain homogenate after 1.5 hrs by microbeta liquid scintillation counting analysis; type: tissue-based; conditions: read-out: Ki
In short: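 Membranes from rat brain homogenate (CB1) or HEK293 cells expressing human CB2. […] GF/B filtration, then scintillation counting. […] IC50 by three-parameter logistic fit, Ki by Cheng-Prusoff. Three experiments in triplicate.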

[1] = molecular target: Cannabinoid receptor 1 (Homo sapiens) (UniProt P21554); assay: Induction of human CB1 receptor internalization expressed in HEK293 cells at 10 uM relative to CP55940; type: cell-based
In short: (§1)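 Cells stably expressing human CB1 or human CB2 receptors, exposed to test compound alone. […] Mean of two determinations.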

Cannabinoid receptor 2 [2] = molecular target: T1, Cannabinoid receptor 2 (Homo sapiens, UniProt P34972); assay: Antagonist activity at human recombinant […] receptor expressed in CHO cells at 1 uM after 1 hr by [35S]GTPgammaS binding assay; type: functional, cell-based
Cannabinoid receptor 2 [3] = molecular target: T1, Cannabinoid receptor 2; assay: Displacement of [3H]-CP55940 from human CB2 receptor expressed in HEK293 cells after 1.5 hrs by microbeta liquid scintillation counting analysis; type: cell-based; conditions: read-out: Ki
In short: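 Membranes from rat brain homogenate (CB1) or HEK293 cells expressing human CB2. GF/B filtration, then scintillation counting. IC50 by three-parameter logistic fit, Ki by Cheng-Prusoff. Three experiments in triplicate.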

Cannabinoid receptor 2 [4] = molecular target: T1, Cannabinoid receptor 2; assay: Induction of human CB2 receptor internalization expressed in HEK293 cells at 10 uM relative to CP55940; type: cell-based; in short: as §1
[5] = Selectivity ratio of Ki for rat CB1 receptor to Ki for human CB2 receptor
Cannabinoid receptor 2 [6] = molecular target: T1, Cannabinoid receptor 2; assay: Agonist activity at human recombinant CB2 receptor expressed in CHO cells after 1 hr by [35S]GTPgammaS binding assay relative to CP55940; type: functional, cell-based
In short: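 Membranes from CHO cells expressing hCB1 or hCB2, preincubated at least 15 min on ice with 30 μM GDP solution. GTP-γ-[35S] with WGA-PVT SPA beads. Eight concentrations, 0.001–10 μM, in duplicate. Incubated 1 h at room temperature, centrifuged, then a further 1 h before counting. […] Mean of two determinations.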

Cannabinoid receptor 2 [7] = molecular target: T1, Cannabinoid receptor 2; assay: Agonist activity at human recombinant CB2 receptor expressed in CHO cells after 1 hr by [35S]GTPgammaS binding assay; type: functional, cell-based
Cannabinoid receptor 2 [8] = molecular target: T1, Cannabinoid receptor 2; assay: Agonist activity at human recombinant […] receptor expressed in CHO cells at 1 uM after 1 hr by [35S]GTPgammaS binding assay; type: functional, cell-based

T1 sequence (P34972 whole entry): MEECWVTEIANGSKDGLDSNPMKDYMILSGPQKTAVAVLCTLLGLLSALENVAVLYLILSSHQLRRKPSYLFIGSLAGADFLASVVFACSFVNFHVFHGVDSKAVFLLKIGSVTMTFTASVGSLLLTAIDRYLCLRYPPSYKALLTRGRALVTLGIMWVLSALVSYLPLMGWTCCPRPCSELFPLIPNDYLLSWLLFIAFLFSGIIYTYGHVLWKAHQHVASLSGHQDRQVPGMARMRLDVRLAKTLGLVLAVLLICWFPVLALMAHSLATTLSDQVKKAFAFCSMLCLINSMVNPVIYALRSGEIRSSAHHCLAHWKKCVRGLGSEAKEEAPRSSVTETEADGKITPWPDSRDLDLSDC
Chain of Cannabinoid receptor 1 (P20272 whole entry): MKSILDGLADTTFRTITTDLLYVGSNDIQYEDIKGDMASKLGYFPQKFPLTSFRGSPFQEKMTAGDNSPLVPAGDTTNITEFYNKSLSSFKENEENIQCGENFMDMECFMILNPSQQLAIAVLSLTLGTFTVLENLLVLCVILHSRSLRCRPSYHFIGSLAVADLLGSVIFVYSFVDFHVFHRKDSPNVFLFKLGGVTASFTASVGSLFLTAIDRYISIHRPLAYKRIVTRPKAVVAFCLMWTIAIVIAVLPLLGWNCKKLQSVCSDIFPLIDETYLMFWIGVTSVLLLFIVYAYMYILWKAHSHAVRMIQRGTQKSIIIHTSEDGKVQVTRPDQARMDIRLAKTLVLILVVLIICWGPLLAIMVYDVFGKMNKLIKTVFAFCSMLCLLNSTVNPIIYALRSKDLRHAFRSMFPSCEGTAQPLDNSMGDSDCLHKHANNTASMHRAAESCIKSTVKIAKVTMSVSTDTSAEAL
Chain of Cannabinoid receptor 1 (Homo sapiens) (P21554 whole entry): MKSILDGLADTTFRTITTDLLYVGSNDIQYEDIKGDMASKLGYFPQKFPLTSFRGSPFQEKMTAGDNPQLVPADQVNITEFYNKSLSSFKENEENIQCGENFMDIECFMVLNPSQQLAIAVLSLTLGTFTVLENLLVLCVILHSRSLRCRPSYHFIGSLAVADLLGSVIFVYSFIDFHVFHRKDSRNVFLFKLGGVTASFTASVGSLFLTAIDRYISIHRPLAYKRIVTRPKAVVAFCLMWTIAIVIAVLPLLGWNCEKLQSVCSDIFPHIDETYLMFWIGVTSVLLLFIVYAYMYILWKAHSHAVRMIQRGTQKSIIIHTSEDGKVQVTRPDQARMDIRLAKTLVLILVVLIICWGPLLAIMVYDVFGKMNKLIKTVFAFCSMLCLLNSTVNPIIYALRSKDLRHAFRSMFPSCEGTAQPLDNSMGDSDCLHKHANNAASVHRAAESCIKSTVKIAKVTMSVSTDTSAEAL

## CS(=O)(=O)NCCCn1c2ccccc2c2cc(C(=O)N3CCCCC3)ccc21
Rattus norvegicus
  Activity: Dose-dependent effect
Cannabinoid receptor 1
  Ki: 1.47 µM
[1]
  Activity: 54.1%
Cannabinoid receptor 2 [2]
  Activity: inactive
Cannabinoid receptor 2 [3]
  Ki: 0.062 µM
Cannabinoid receptor 2 [4]
  Activity: 116%
[5]
  Ratio Ki: 23.7
Cannabinoid receptor 2 [6]
  Emax: 59.6%
Cannabinoid receptor 2 [7]
  EC50: 0.0073 µM
Cannabinoid receptor 2 [8]
  Activity: inactive
